Results published in ChEMBL document CHEMBL4270548, “Discovery of a potent glucokinase activator with a favorable liver and pancreas distribution pattern for the treatment of type 2 diabetes mellitus” (Eur J Med Chem, 2018).
The source made the active and inactive calls. The rule behind the calls is not given here.

What was measured:
[1] = Ratio of AUC (0 to 1.5 hrs) in C57BL/6J mouse liver to pancreas at 10 mg/kg, po administered as single dose by LC/MS/MS analysis; assay type: ADME, organism-based; conditions: in vivo
Mus musculus [2] = test: Antidiabetic activity in po dosed C57BL/6J mouse assessed as reduction in blood glucose level administered for 15 to 30 mins prior to glucose challenge measured up to 120 mins post dose by OGTT; assay type: functional, organism-based
How it was run: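 Fasted male C57BL/6J or ob/ob mice (8 weeks, n = 8/group) dosed orally in 0.5% methylcellulose 15 or 30 min before a 2 g/kg oral glucose load. Tail vein glucose measured by glucometer at −15 or −30, 0, 20, 40, 60, 90 and 120 min. Incremental glucose AUC0-120 min compared with vehicle. Mean ± SEM, Dunnett's test.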

[3] = AUC (0 to 1.5 hrs) in C57BL/6J mouse liver at 10 mg/kg, po administered as single dose by LC/MS/MS analysis; assay type: ADME, organism-based; parameters: time < 1.5 hr, dose 10 mg/kg, route oral; conditions: in vivo
[4] = Ratio of AUC (0 to 1.5 hrs) in C57BL/6J mouse pancreas to plasma at 30 mg/kg, po administered as single dose by LC/MS/MS analysis; assay type: ADME, organism-based; conditions: pancreas and plasma, read-out: Ratio AUC
[5] = Ratio of AUC (0 to 1.5 hrs) in C57BL/6J mouse liver to pancreas at 30 mg/kg, po administered as single dose by LC/MS/MS analysis; assay type: ADME, organism-based; conditions: in vivo
[6] = AUC (0 to 1.5 hrs) in C57BL/6J mouse pancreas at 5 mg/kg, po administered as single dose by LC/MS/MS analysis; assay type: ADME, organism-based; parameters: dose 5 mg/kg, time < 1.5 hr, route oral; conditions: in vivo
[7] = AUC (0 to 1.5 hrs) in C57BL/6J mouse plasma at 30 mg/kg, po administered as single dose by LC/MS/MS analysis; assay type: ADME, organism-based; parameters: dose 30 mg/kg, time < 1.5 hr, route oral
[8] = AUC (0 to 1.5 hrs) in C57BL/6J mouse pancreas at 30 mg/kg, po administered as single dose by LC/MS/MS analysis; assay type: ADME, organism-based; parameters: time < 1.5 hr, dose 30 mg/kg, route oral; conditions: in vivo
[9] = Ratio of AUC (0 to 1.5 hrs) in C57BL/6J mouse liver to pancreas at 5 mg/kg, po administered as single dose by LC/MS/MS analysis; assay type: ADME, organism-based; conditions: in vivo
[10] = Ratio of AUC (0 to 1.5 hrs) in C57BL/6J mouse pancreas to plasma at 10 mg/kg, po administered as single dose by LC/MS/MS analysis; assay type: ADME, organism-based; conditions: pancreas and plasma, read-out: Ratio AUC
[11] = Ratio of AUC (0 to 1.5 hrs) in C57BL/6J mouse pancreas to plasma at 5 mg/kg, po administered as single dose by LC/MS/MS analysis; assay type: ADME, organism-based; conditions: pancreas and plasma, read-out: Ratio AUC
[12] = AUC (0 to 1.5 hrs) in C57BL/6J mouse plasma at 10 mg/kg, po administered as single dose by LC/MS/MS analysis; assay type: ADME, organism-based; parameters: time < 1.5 hr, dose 10 mg/kg, route oral
[13] = AUC (0 to 1.5 hrs) in C57BL/6J mouse liver at 30 mg/kg, po administered as single dose by LC/MS/MS analysis; assay type: ADME, organism-based; parameters: dose 30 mg/kg, time < 1.5 hr, route oral; conditions: in vivo
[14] = Ratio of AUC (0 to 1.5 hrs) in C57BL/6J mouse liver to plasma at 10 mg/kg, po administered as single dose by LC/MS/MS analysis; assay type: ADME, organism-based; conditions: liver and plasma, read-out: Ratio AUC
[15] = AUC (0 to 1.5 hrs) in C57BL/6J mouse liver at 5 mg/kg, po administered as single dose by LC/MS/MS analysis; assay type: ADME, organism-based; parameters: dose 5 mg/kg, time < 1.5 hr, route oral; conditions: in vivo
Mus musculus [16] = test: Toxicity in C57BL/6J mouse assessed as hypoglycemia at 30 mg/kg, po measured up to 300 mins by glucometric method; assay type: organism-based; conditions: in vivo, 5 h
Mus musculus [17] = test: Antidiabetic activity in C57BL/6J mouse assessed as increase in insulin secretion at 30 mg/kg, po measured up to 60 mins by ELISA; assay type: functional, organism-based
How it was run: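 Male C57BL/6J mice (8 weeks) fasted 2 h, then dosed orally at time 0 (n = 8/group). Tail vein insulin measured at 0, 30 and 60 min by ultra-sensitive mouse insulin ELISA. Mean ± SEM, Dunnett's test.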

[18] = AUC (0 to 1.5 hrs) in C57BL/6J mouse pancreas at 10 mg/kg, po administered as single dose by LC/MS/MS analysis; assay type: ADME, organism-based; parameters: dose 10 mg/kg, time < 1.5 hr, route oral; conditions: in vivo
[19] = AUC (0 to 1.5 hrs) in C57BL/6J mouse plasma at 5 mg/kg, po administered as single dose by LC/MS/MS analysis; assay type: ADME, organism-based; parameters: time < 1.5 hr, dose 5 mg/kg, route oral
[20] = Ratio of AUC (0 to 1.5 hrs) in C57BL/6J mouse liver to plasma at 30 mg/kg, po administered as single dose by LC/MS/MS analysis; assay type: ADME, organism-based; conditions: liver and plasma, read-out: Ratio AUC
[21] = Ratio of AUC (0 to 1.5 hrs) in C57BL/6J mouse liver to plasma in C57BL/6J mouse at 5 mg/kg, po administered as single dose by LC/MS/MS analysis; assay type: ADME, organism-based; conditions: liver and plasma, read-out: Ratio AUC

Ratio AUC [1]: 3.2
AUC [3]: 3230 ng·h/g
Kp [4]: 2.2
Ratio AUC [5]: 3.1
AUC [6]: 505 ng·h/g
AUC(0-t) at 1.5 h [7]: 2330 ng·h/mL
AUC [8]: 5030 ng·h/g
Ratio AUC [9]: 2.9
Kp [10]: 1.8
Kp [11]: 1.4
AUC(0-t) at 1.5 h [12]: 574 ng·h/mL
AUC [13]: 15700 ng·h/g
Kp [14]: 5.6
AUC [15]: 1470 ng·h/g
AUC [18]: 1020 ng·h/g
AUC(0-t) at 1.5 h [19]: 351 ng·h/mL
Kp [20]: 6.8
Kp [21]: 4.2
SMILES: CS(=O)(=O)c1ccc([C@@H](C[C@H]2CCC(=O)C2)C(=O)Nc2cnccn2)cc1Cl [PIRAGLIATIN]
Activity (Mus musculus [2]): Dose-dependent effect
Activity (Mus musculus [16]): Toxic
Activity (Mus musculus [17]): Active
